Common to all, as to format: functional, organism-based
Assay [1] has as its system Meloidogyne incognita. In words: Nematicidal activity against Meloidogyne incognita J2 (root-knot nematode) larvae immersed in compound solution for 48 hr assessed as reduction in larval motility. In short, it runs like this: (§1)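 J2 hatched at 28 °C in modified Baermann funnels from eggs extracted from roots with sodium hypochlorite. Ethanol stocks were diluted in water with Tween-20 (final ethanol ≤1%, Tween-20 ≤0.3% v/v), with water and solvent controls. Fifteen J2 per well, covered, dark, 28 °C. Motile/immotile scored microscopically. Control-corrected (Schneider-Orelli), six replicates, run twice. EC50 from log-logistic regression.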

For assay [2], the system named is Meloidogyne incognita. The assay can be described thus: Nematicidal activity against Meloidogyne incognita J2 (root-knot nematode) larvae immersed in compound solution for 24 hr assessed as reduction in larval motility. In short, it runs like this: as §1
In assay [3] the test system is Meloidogyne incognita. The assay can be described thus: Nematicidal activity against Meloidogyne incognita J2 (root-knot nematode) larvae immersed in compound solution for 96 hr assessed as reduction in larval motility. In short, it runs like this: as §1
For assay [4], the system named is Meloidogyne javanica. In words: Nematicidal activity against Meloidogyne javanica J2 (root-knot nematode) larvae immersed in compound solution for 48 hr assessed as reduction in larval motility.

We go through 13 molecules from ChEMBL document CHEMBL3045047, “Phytochemistry and nematicidal activity of the essential oils from 8 Greek Lamiaceae aromatic plants and 13 terpene components” (J Agric Food Chem, 2010).

SMILES strings stand for the structures. ≈ marks a conversion by molar mass, not a printed value. A value given as a limit tells only on which side of the number the result lay.

Consider `C/C=C/c1ccc(OC)cc1` [ANETHOLE], for which the EC50 in assay [1] turned out to be 140 µg/mL (≈ 945 µM); in assay [2] it was 170 µg/mL (≈ 1150 µM); in assay [3], 124 µg/mL (≈ 837 µM).

For the molecule `C=C1CC/C=C(\C)CC[C@@H]2[C@@H]1CC2(C)C` [BETA-CARYOPHYLLENE], the EC50 was 433 µg/mL (≈ 2120 µM) in assay [1], over 1800 µg/mL in assay [2] and 307 µg/mL (≈ 1500 µM) in assay [3].

Regarding `Cc1ccc(C(C)C)cc1O` [CARVACROL], the EC50 in assay [1] came to 176 µg/mL (≈ 1170 µM); in assay [2], 264 µg/mL (≈ 1760 µM); in assay [4] it was 0.128 uL/ml; in assay [3], 117 µg/mL (≈ 779 µM).

`C=C(C)[C@H]1CC=C(C)CC1` [D-LIMONENE]: the EC50 in assay [1], in assay [2] and in assay [3] was over 1680 µg/mL in each case.

Take `CC12CCC(CC1)C(C)(C)O2` [EUCALYPTOL]: the EC50 in assay [1] was over 1840 µg/mL; in assay [2] it was over 1840 µg/mL; in assay [3], 1600 µg/mL (≈ 10400 µM).

As for `C=CCc1ccc(O)c(OC)c1` [EUGENOL], the EC50 in assay [1] was 192 µg/mL (≈ 1170 µM); in assay [2], 256 µg/mL (≈ 1560 µM); in assay [3], under 133 µg/mL.

Consider `CC(C)=CCC/C(C)=C/CO` [GERANIOL], for which the EC50 in assay [1] was found to be 158 µg/mL (≈ 1020 µM); in assay [2] it was 237 µg/mL (≈ 1540 µM); in assay [3], 105 µg/mL (≈ 681 µM).

Consider `C=C(C)[C@@H]1CC=C(C)C(=O)C1` [L-CARVONE], for which the EC50 is under 120 µg/mL in assay [1], 115 µg/mL (≈ 766 µM) in assay [2] and under 120 µg/mL in assay [3].

Regarding `C=CC(C)(O)CCC=C(C)C` (stereo unspecified) [LINALOOL], the EC50 in assay [1] was determined as 707 µg/mL (≈ 4580 µM); in assay [2], 862 µg/mL (≈ 5590 µM); in assay [3] it was 284 µg/mL (≈ 1840 µM).

On to `Cc1ccc(C(C)C)cc1` [P-CYMENE], for which the EC50 in assay [1], in assay [2] and in assay [3] was over 1720 µg/mL each time.

Turning to `CC(C)=C1CC[C@@H](C)CC1=O` [PULEGONE], the EC50 in assay [1] is under 117 µg/mL; in assay [2], 150 µg/mL (≈ 985 µM); in assay [4], 0.205 uL/ml; in assay [3], under 117 µg/mL.

Take `CC1=CCC(O)(C(C)C)CC1` (stereo unspecified) [TERPINEOL]: the EC50 is 290 µg/mL (≈ 1880 µM) in assay [1], 392 µg/mL (≈ 2540 µM) in assay [2] and 168 µg/mL (≈ 1090 µM) in assay [3].

`Cc1ccc(C(C)C)c(O)c1` [THYMOL]: the figures for the EC50 in assay [1], in assay [2] and in assay [3] were 280 µg/mL (≈ 1860 µM), 390 µg/mL (≈ 2600 µM) and 160 µg/mL (≈ 1070 µM), respectively.
